This is an account of results in paper PMC2826548 (Journal of structural biology, 2009).

Like-named read-outs stand apart in the source and are kept apart here.

The target of series [1] is Human K2Pg(C4G/E56D/L72Y), isolated kringle 2 domain of human plasminogen (human). Kind of series: SPR. A general note: In SPR one partner is held on a chip, and binding of the other changes the refractive index at the surface.
The target in series [2] is T1, K2Pg (Homo sapiens, UniProt P00747, C188G/E240D/L256Y).
T1 sequence (P00747 184-262 C188G/E240D/L256Y): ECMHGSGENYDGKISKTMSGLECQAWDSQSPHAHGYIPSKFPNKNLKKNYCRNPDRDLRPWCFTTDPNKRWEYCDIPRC
In words: SPR binding of VEK-30 variants to immobilized K2Pg. Put shortly:
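Recombinant peptide analytes (GB1-fusion, thrombin-cleaved, GS N-terminal remnant) were run at 25 °C. K2Pg at 100 μg/ml in 0.1 M NaOAc pH 4.0 was amine-coupled (NHS/EDC, ethanolamine block). A K2Pg-free reference cell was subtracted. KD = kd/ka.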

The nature of series [3]: CD α-helix content of VEK-30 peptides in absence of K2Pg. Format: physicochemical. Conditions: 222 nm, 30 μM peptide, 100 mM sodium phosphate, pH 7.4, room temperature. Put shortly:
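Recombinant peptides (His6-GB1 fusion expressed in E. coli BL21(DE3), thrombin-cleaved, GS N-terminal remnant; variants by site-directed mutagenesis; integrity checked by MALDI-TOF). Spectra recorded 200–250 nm in a 1 mm quartz cell without K2Pg. Concentration set by A280. Helix fraction derived from mean residue ellipticity at 222 nm as f_α = (−[θ]222 − 2340)/30,300.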

Series [4] can be described thus: Sedimentation equilibrium analytical ultracentrifugation. Format: physicochemical. The conditions noted are these: sedimentation equilibrium (and NMR correlation time).
The target in series [5] is T1, K2Pg. Conditions: variant kringle vs K2Pg parent; ref [5]; cited from earlier work.
Series [6] relates to other isolated Pg kringle domains. Conditions: cited from earlier work.
Series [7] deals with Human K2Pg(C4G/E56D/L72Y), isolated kringle 2 domain of human plasminogen (human).
Series [8] has the same target. In words: AUC.

For VEK-30[D7N] (peptide), in series [1], the Kd – broadly, the constant that tells how readily two partners part at equilibrium – came to 1.94 µM; the koff – broadly, the first-order rate constant of dissociation – was 0.0704 s⁻¹; the kon (in general, the second-order rate constant of association) turned out to be 36200 M⁻¹ s⁻¹.

In series [1], VEK-30[D7N/E9Q] (peptide) gave a Kd of 1.71 µM, a koff of 0.086 s⁻¹ and a kon of 50400 M⁻¹ s⁻¹.

As to VEK-30[D7A/E9A] (peptide), in series [1], the Kd stood at 0.371 µM, the koff amounted to 0.0967 s⁻¹ and the kon was found to be 261000 M⁻¹ s⁻¹.

In the case of “H-GSVEKLTADAELQRLKNERHEEAELERLKSEY-OH [VEK-30]”, the koff on K2Pg [2] (pH 7.4, read-out: koff (dissociation rate constant)) was 0.0293 s⁻¹. Besides, the kon at K2Pg [2] (pH 7.4, read-out: kon (association rate constant)) worked out at 454000 M⁻¹ s⁻¹. Further, the “Apo-helicity (% α-helix in absence of K2Pg)” value in series [3] is given as 34%. Moreover, the “association state in solution” value in series [4] was “monomeric form”. The “affinity enhancement of K2Pg(C4G/E56D/L72Y) compared with K2Pg parent” value at K2Pg [5] was “approximately 15 fold”. In addition, in series [6] (background statement in Introduction, no reference printed in that sentence), the “specificity of binding to Pg for the kringle 2 domain” value is “highly specific”. Further, the “affinity for the other isolated Pg kringle domains” value in series [6] (ref [5],[33]) was “no measurable affinity”.

Substance “VEK-30, 30-amino acid residue internal peptide from the streptococcal M-like plasminogen binding protein PAM” registered a Kd in series [7] of 0.04 µM. In addition, the stoichiometry N (VEK-30 per K2Pg) in series [8] is 1. In series [1], the Kd was found to be 0.065 µM, the koff is 0.0293 s⁻¹, the kon stood at 454000 M⁻¹ s⁻¹ and the stoichiometry N (VEK-30 per K2Pg) amounted to 1.

In series [1], VEK-30[D7A] (peptide) gave a Kd of 0.446 µM, a koff of 0.0561 s⁻¹ and a kon of 126000 M⁻¹ s⁻¹.
